Experimental data: ChEMBL document CHEMBL2203171, “The use of small molecule probes to study spatially separated stimulus-induced signaling pathways” (Bioorg Med Chem Lett, 2012)
The source made the active and inactive calls. The rule behind the calls is not given here.

How the values were obtained:
[1] = target: T1, Inhibitor of nuclear factor kappa-B kinase subunit beta (Mus musculus) (UniProt O88351); test: Inhibition of IKKebta in C57BL/6 mouse BMDM cells assessed as inhibition of LPS-induced IkappaBalpha phosphorylation at 25 uM by Western blot analysis
T1 sequence (whole entry): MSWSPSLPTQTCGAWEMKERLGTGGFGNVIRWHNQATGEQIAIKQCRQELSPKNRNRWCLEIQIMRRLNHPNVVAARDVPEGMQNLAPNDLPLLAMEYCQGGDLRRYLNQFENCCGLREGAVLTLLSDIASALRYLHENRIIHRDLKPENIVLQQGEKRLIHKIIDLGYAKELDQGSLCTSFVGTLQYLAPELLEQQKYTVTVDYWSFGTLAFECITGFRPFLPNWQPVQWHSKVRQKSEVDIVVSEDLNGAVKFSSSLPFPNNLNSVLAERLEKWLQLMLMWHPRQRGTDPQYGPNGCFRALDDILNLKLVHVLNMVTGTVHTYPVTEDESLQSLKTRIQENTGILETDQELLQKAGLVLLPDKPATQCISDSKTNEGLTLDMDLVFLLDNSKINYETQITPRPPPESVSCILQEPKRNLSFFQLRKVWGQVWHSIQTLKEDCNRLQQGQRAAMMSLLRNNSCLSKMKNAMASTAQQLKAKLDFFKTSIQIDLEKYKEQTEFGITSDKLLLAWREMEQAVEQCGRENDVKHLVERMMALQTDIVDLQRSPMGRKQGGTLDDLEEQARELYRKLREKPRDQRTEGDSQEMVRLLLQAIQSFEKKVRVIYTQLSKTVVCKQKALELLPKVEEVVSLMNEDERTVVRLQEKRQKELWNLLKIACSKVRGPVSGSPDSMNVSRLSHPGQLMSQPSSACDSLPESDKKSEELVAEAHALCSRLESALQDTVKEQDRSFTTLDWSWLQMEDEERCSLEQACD

[2] = target: T1, Inhibitor of nuclear factor kappa-B kinase subunit beta (Mus musculus); test: Inhibition of IKKbeta in C57BL/6 mouse BMDM cells assessed as inhibition of TNFalpha-induced MCP1 […] at 25 uM by Northern blot analysis; type: cell-based
[3] = target: MAP kinase p38 (Mus musculus) (UniProt P47811+O08911+Q9WUI1+Q9Z1B7); test: Inhibition of MAPK p38 in C57BL/6 mouse BMDM cells assessed as inhibition of LPS-induced phosphorylation at 50 uM up to 90 mins by Western blot analysis; type: cell-based
[4] = target: T2, Toll-like receptor 9 (Mus musculus) (UniProt Q9EQU3); test: Inhibition of MyD88 recruitment to TLR9 in C57BL/6 mouse BMDM cells assessed as inhibition of CpG-induced p38 MAPK activity up to 90 mins; type: cell-based
T2 sequence (whole entry): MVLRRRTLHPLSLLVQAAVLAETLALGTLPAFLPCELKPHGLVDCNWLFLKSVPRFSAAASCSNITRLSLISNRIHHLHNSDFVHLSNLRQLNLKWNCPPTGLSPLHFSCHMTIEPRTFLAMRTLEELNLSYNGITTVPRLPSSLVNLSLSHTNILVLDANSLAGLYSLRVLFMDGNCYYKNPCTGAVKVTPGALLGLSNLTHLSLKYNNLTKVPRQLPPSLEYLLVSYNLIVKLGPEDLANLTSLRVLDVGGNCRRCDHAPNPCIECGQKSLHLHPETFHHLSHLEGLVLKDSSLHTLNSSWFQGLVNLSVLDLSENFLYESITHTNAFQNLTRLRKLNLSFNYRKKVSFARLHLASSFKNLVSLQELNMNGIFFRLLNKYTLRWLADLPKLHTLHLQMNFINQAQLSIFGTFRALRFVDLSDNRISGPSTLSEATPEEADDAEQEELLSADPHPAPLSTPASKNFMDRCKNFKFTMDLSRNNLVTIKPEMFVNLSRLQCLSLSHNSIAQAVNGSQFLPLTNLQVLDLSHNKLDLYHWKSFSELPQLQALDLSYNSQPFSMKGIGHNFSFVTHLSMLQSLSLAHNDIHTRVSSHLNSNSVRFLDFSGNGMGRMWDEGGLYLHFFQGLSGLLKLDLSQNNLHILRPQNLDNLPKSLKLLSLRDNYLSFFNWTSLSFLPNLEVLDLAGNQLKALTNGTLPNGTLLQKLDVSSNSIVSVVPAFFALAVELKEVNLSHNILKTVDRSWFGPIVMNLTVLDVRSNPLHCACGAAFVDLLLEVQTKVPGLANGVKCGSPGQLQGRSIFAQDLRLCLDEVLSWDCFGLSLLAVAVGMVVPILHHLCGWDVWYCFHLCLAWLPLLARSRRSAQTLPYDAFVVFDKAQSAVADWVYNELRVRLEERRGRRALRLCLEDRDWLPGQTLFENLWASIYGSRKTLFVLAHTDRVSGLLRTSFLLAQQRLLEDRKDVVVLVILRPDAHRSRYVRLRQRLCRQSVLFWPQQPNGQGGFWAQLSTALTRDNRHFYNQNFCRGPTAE
Method in brief: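 Bone marrow macrophages from C57BL/6 mice, grown in 70% growth medium (DMEM, 10% FBS) plus 30% L929-conditioned medium and given fresh medium 12-14 h before stimulation. Stimuli: IL-1 40 ng/ml, HKSA ~10^8 cfu/ml, pI:pC 50 μg/ml or CpG 10 μg/ml, ± compound at 10 μM (final) added from a 200x DMSO stock. IκBα and p38 profiled by immunoblot. Three independent experiments, quantitated and normalized.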

[5] = target: T1, Inhibitor of nuclear factor kappa-B kinase subunit beta (Mus musculus); test: Inhibition of IKKbeta in C57BL/6 mouse BMDM cells assessed as inhibition of LPS-induced MCP1 […] at 25 uM by Northern blot analysis; type: cell-based

`O=C(CCCCCN1C(=O)C=CC1=O)Oc1ccc2cc(C(C(=O)NCc3ccccc3)N(C(=O)Cc3ccc4c(c3)OCO4)C3CC3)ccc2c1` (stereo not given) was tested, and the inhibition [1] was “Active”, the inhibition [2] was “inactive” and the inhibition [3] was “inactive”. The inhibition [4] was “inactive” and the inhibition [5] was “Active”.
